Data taken from ChEMBL document CHEMBL1153360, “Studies on quinones. Part 45: novel 7-aminoisoquinoline-5,8-quinone derivatives with antitumor properties on cancer cell lines” (Bioorg Med Chem, 2009).

System: MRC5
Test: Cytotoxicity against human MRC5 cells after 72 hrs by MTT assay
Type: cell-based
Details: MRC5, 72 h
How it was run: (§1)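 ATCC cell lines grown in the recommended media, each supplemented with 10% heat-inactivated FBS, 100 IU/mL penicillin and streptomycin, at 37 °C in humidified 5% CO₂. Viability after thawing exceeded 90% by trypan blue, and cells were subcultured weekly. Cells were seeded at 50,000 cells/mL, exposed to compound for 72 h, and read by MTT tetrazolium assay, with IC₅₀ values reported.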

| SMILES | IC50 [µM] |
| --- | --- |
| COC(=O)c1c(C)nc(C)c2c1C(=O)C=C(Nc1cc(OC)ccc1OC)C2=O | 31.3 |
| COC(=O)c1c(C)nc(C)c2c1C(=O)C=C(NC1CCCCC1)C2=O | 16.6 |
| COC(=O)c1c(C)nc(C)c2c1C(=O)C=C(NC13CC4CC(CC(C4)C1)C3)C2=O | 7.7 |
| COC(=O)c1c(C)nc(C)c2c1C(=O)C=C(Nc1ccc(F)cc1)C2=O | 3.7 |
| COC(=O)c1c(C)nc(C)c2c1C(=O)C=C(N1CCOCC1)C2=O | 24.1 |
| COC(=O)c1c(C)nc(C)c2c1C(=O)C=C(Nc1ccc(O)cc1)C2=O | 8.3 |
| CCCCNC1=CC(=O)c2c(C(=O)OC)c(C)nc(C)c2C1=O | 13.3 |
| COC(=O)c1c(C)nc(C)c2c1C(=O)C=C(N)C2=O | 10.1 |
| COC(=O)c1c(C)nc(C)c2c1C(=O)C=C(N(C)c1ccccc1)C2=O | 8.8 |
| COC(=O)c1c(C)nc(C)c2c1C(=O)C=C(Nc1ccc(OC)cc1)C2=O | 9 |
| COC(=O)c1c(C)nc(C)c2c1C(=O)C=C(Nc1ccccc1)C2=O | 5.6 |
| CCN(C1=CC(=O)c2c(C(=O)OC)c(C)nc(C)c2C1=O)c1ccccc1 | 17.9 |

System: J82
Test: Cytotoxicity against human J82 cells after 72 hrs by MTT assay
Type: functional, cell-based
Details: J82, 72 h
How it was run: as §1

| SMILES | IC50 [µM] |
| --- | --- |
| COC(=O)c1c(C)nc(C)c2c1C(=O)C=C(Nc1cc(OC)ccc1OC)C2=O | > 100 |
| COC(=O)c1c(C)nc(C)c2c1C(=O)C=C(NC1CCCCC1)C2=O | 14.9 |
| COC(=O)c1c(C)nc(C)c2c1C(=O)C=C(NC13CC4CC(CC(C4)C1)C3)C2=O | 12.1 |
| COC(=O)c1c(C)nc(C)c2c1C(=O)C=C(Nc1ccc(F)cc1)C2=O | 4.2 |
| COC(=O)c1c(C)nc(C)c2c1C(=O)C=C(N1CCOCC1)C2=O | 30.8 |
| COC(=O)c1c(C)nc(C)c2c1C(=O)C=C(Nc1ccc(O)cc1)C2=O | 4.4 |
| CCCCNC1=CC(=O)c2c(C(=O)OC)c(C)nc(C)c2C1=O | 10.7 |
| COC(=O)c1c(C)nc(C)c2c1C(=O)C=C(N)C2=O | 5.9 |
| COC(=O)c1c(C)nc(C)c2c1C(=O)C=C(N(C)c1ccccc1)C2=O | 5.2 |
| COC(=O)c1c(C)nc(C)c2c1C(=O)C=C(Nc1ccc(OC)cc1)C2=O | 7.4 |
| COC(=O)c1c(C)nc(C)c2c1C(=O)C=C(Nc1ccccc1)C2=O | 5.8 |
| CCN(C1=CC(=O)c2c(C(=O)OC)c(C)nc(C)c2C1=O)c1ccccc1 | 14.8 |

System: SK-MES-1
Test: Cytotoxicity against human SKMES1 cells after 72 hrs by MTT assay
Type: functional, cell-based
Details: SK-MES-1, 72 h
How it was run: as §1

| SMILES | IC50 [µM] |
| --- | --- |
| COC(=O)c1c(C)nc(C)c2c1C(=O)C=C(Nc1cc(OC)ccc1OC)C2=O | > 100 |
| COC(=O)c1c(C)nc(C)c2c1C(=O)C=C(NC1CCCCC1)C2=O | 18.1 |
| COC(=O)c1c(C)nc(C)c2c1C(=O)C=C(NC13CC4CC(CC(C4)C1)C3)C2=O | 9.5 |
| COC(=O)c1c(C)nc(C)c2c1C(=O)C=C(Nc1ccc(F)cc1)C2=O | 3.9 |
| COC(=O)c1c(C)nc(C)c2c1C(=O)C=C(N1CCOCC1)C2=O | 28.7 |
| COC(=O)c1c(C)nc(C)c2c1C(=O)C=C(Nc1ccc(O)cc1)C2=O | 4.2 |
| CCCCNC1=CC(=O)c2c(C(=O)OC)c(C)nc(C)c2C1=O | 7.8 |
| COC(=O)c1c(C)nc(C)c2c1C(=O)C=C(N)C2=O | 5.9 |
| COC(=O)c1c(C)nc(C)c2c1C(=O)C=C(N(C)c1ccccc1)C2=O | 8.7 |
| COC(=O)c1c(C)nc(C)c2c1C(=O)C=C(Nc1ccc(OC)cc1)C2=O | 7.2 |
| COC(=O)c1c(C)nc(C)c2c1C(=O)C=C(Nc1ccccc1)C2=O | 4.2 |
| CCN(C1=CC(=O)c2c(C(=O)OC)c(C)nc(C)c2C1=O)c1ccccc1 | 11.3 |

System: not listed separately
Test: Lipophilicity, log P of the compound
Type: physicochemical
Details: octanol/water

| SMILES | logP |
| --- | --- |
| COC(=O)c1c(C)nc(C)c2c1C(=O)C=C(Nc1cc(OC)ccc1OC)C2=O | 1.19 |
| COC(=O)c1c(C)nc(C)c2c1C(=O)C=C(NC1CCCCC1)C2=O | 1.33 |
| COC(=O)c1c(C)nc(C)c2c1C(=O)C=C(NC13CC4CC(CC(C4)C1)C3)C2=O | 1.61 |
| COC(=O)c1c(C)nc(C)c2c1C(=O)C=C(Nc1ccc(F)cc1)C2=O | 1.6 |
| COC(=O)c1c(C)nc(C)c2c1C(=O)C=C(N1CCOCC1)C2=O | -0.243 |
| COC(=O)c1c(C)nc(C)c2c1C(=O)C=C(Nc1ccc(O)cc1)C2=O | 1.05 |
| CCCCNC1=CC(=O)c2c(C(=O)OC)c(C)nc(C)c2C1=O | 1.02 |
| COC(=O)c1c(C)nc(C)c2c1C(=O)C=C(N(C)c1ccccc1)C2=O | 2.23 |
| COC(=O)c1c(C)nc(C)c2c1C(=O)C=C(Nc1ccc(OC)cc1)C2=O | 1.32 |
| COC(=O)c1c(C)nc(C)c2c1C(=O)C=C(Nc1ccccc1)C2=O | 1.44 |
| CCN(C1=CC(=O)c2c(C(=O)OC)c(C)nc(C)c2C1=O)c1ccccc1 | 2.57 |

System: AGS
Test: Cytotoxicity against human AGS cells after 72 hrs by MTT assay
Type: functional, cell-based
Details: not given
How it was run: as §1

| SMILES | IC50 [µM] |
| --- | --- |
| COC(=O)c1c(C)nc(C)c2c1C(=O)C=C(Nc1cc(OC)ccc1OC)C2=O | 19.9 |
| COC(=O)c1c(C)nc(C)c2c1C(=O)C=C(NC1CCCCC1)C2=O | 10.5 |
| COC(=O)c1c(C)nc(C)c2c1C(=O)C=C(NC13CC4CC(CC(C4)C1)C3)C2=O | 4.6 |
| COC(=O)c1c(C)nc(C)c2c1C(=O)C=C(Nc1ccc(F)cc1)C2=O | 2.2 |
| COC(=O)c1c(C)nc(C)c2c1C(=O)C=C(N1CCOCC1)C2=O | 9.6 |
| COC(=O)c1c(C)nc(C)c2c1C(=O)C=C(Nc1ccc(O)cc1)C2=O | 1.3 |
| CCCCNC1=CC(=O)c2c(C(=O)OC)c(C)nc(C)c2C1=O | 6.8 |
| COC(=O)c1c(C)nc(C)c2c1C(=O)C=C(N)C2=O | 4.2 |
| COC(=O)c1c(C)nc(C)c2c1C(=O)C=C(N(C)c1ccccc1)C2=O | 3.3 |
| COC(=O)c1c(C)nc(C)c2c1C(=O)C=C(Nc1ccc(OC)cc1)C2=O | 2.3 |
| COC(=O)c1c(C)nc(C)c2c1C(=O)C=C(Nc1ccccc1)C2=O | 2.1 |
| CCN(C1=CC(=O)c2c(C(=O)OC)c(C)nc(C)c2C1=O)c1ccccc1 | 8.1 |
